The values below come from ChEMBL document CHEMBL2203215, “Discovery of 6-[4-(6-nitroxyhexanoyl)piperazin-1-yl)]-9H-purine, as pharmacological post-conditioning agent” (Bioorg Med Chem, 2012).

The subject of data set [1] is Oryctolagus cuniculus. Put plainly: Toxicity in New Zealand White rabbit ischemia/reperfusion model assessed as blood pressure at total dose of 3.8 umol/kg administered bolus at 20th mins of ischemia and 1st min of reperfusion measured at 180 mins reperfusion is period of reperfusion. The class given is organism-based. To be noted: in vivo, iv, 3 h.
The subject of data set [2] is Oryctolagus cuniculus. Kind of data set: Cardioprotective activity in New Zealand White rabbit ischemia/reperfusion model assessed as reduction of infarct size at total dose of 3.8 umol/kg administered bolus at 20th mins and 1st min of reperfusion. The class given is functional. On the set-up: scale not given: the % may be the effect or the level left. The gist of the method:
(§1)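 Male rabbits (n = 6–8/group), anesthetized with thiopentone 30 mg/kg via ear vein, intubated and ventilated. Subjected to 30 min regional myocardial ischemia and 3 h reperfusion. Given as two boluses of 1.9 µmol/kg (3.8 µmol/kg total). Heart slices stained with 1% TTC (phosphate buffer pH 7.4, 20 min, 37 °C), then fixed in formaldehyde. Risk zone delineated under UV at 366 nm; infarct expressed relative to risk area.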

Data set [3] concerns Oryctolagus cuniculus. Kind of data set: Cardioprotective activity in New Zealand White rabbit ischemia/reperfusion model assessed as reduction of infarct size at total dose of 3.8 umol/kg administered bolus at 40th mins and 1st min before sustained ischemia. Also noted: scale not given: the % may be the effect or the level left. The class given is functional. The gist of the method:
as §1

Data set [4] deals with Oryctolagus cuniculus. Kind of data set: Toxicity in New Zealand White rabbit ischemia/reperfusion model assessed as heart rate at total dose of 3.8 umol/kg administered bolus at 20th mins of ischemia and 1st min of reperfusion measured at 180 mins reperfusion is period of reperfusion. Conditions: in vivo, iv, 3 h. The class given is organism-based.
Data set [5] concerns Oryctolagus cuniculus. Put plainly: Toxicity in New Zealand White rabbit ischemia/reperfusion model assessed as heart rate at total dose of 3.8 umol/kg administered bolus at 40th mins and 1st min before sustained ischemia measured at 20 mins ischemia period of initial ischemic insult. To be noted: in vivo, iv. The data set is classed as organism-based.
Data set [6] concerns Oryctolagus cuniculus. Put plainly: Toxicity in New Zealand White rabbit ischemia/reperfusion model assessed as blood pressure at total dose of 3.8 umol/kg administered bolus at 40th mins and 1st min before sustained ischemia measured at 20 mins ischemia period of initial ischemic insult. The class given is organism-based. Conditions: in vivo, iv.
For data set [7], the system named is Oryctolagus cuniculus. Put plainly: Toxicity in New Zealand White rabbit ischemia/reperfusion model assessed as mortality at total dose of 3.8 umol/kg administered bolus measured at 10th and 15th mins of reperfusion. The class given is organism-based. To be noted: in vivo. The essentials: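 Male rabbits, randomized (n = 6–8 per group), anesthetized with sodium thiopentone 30 mg/kg into an ear vein, intubated and mechanically ventilated. Regional myocardial ischemia for 30 min, then 3 h reperfusion. Compound given as bolus at the 20th min of ischemia and the 1st min of reperfusion, total dose 3.8 µmol/kg. Animal survival was followed through reperfusion.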

The test system of data set [8] is Oryctolagus cuniculus. Kind of data set: Cardioprotective activity in New Zealand White rabbit ischemia/reperfusion model assessed as reduction of infarct to risk area ratio at total dose of 3.8 umol/kg administered bolus. The class given is functional. On the set-up: scale not given: the % may be the effect or the level left. The gist of the method:
as §1

In data set [9] the test system is Oryctolagus cuniculus. Kind of data set: Cardioprotective activity in New Zealand White rabbit ischemia/reperfusion model assessed as increase of phosphorylated Akt level at total dose of 3.8 umol/kg administered bolus at 40th mins and 1st min before sustained ischemia by Western blot analysis. The class given is functional, organism-based. Background: In western blotting, separated proteins are transferred to a membrane and probed.

Data set [10] deals with Oryctolagus cuniculus. Kind of data set: Cardioprotective activity in New Zealand White rabbit ischemia/reperfusion model assessed as increase of eNOS phosphorylated level at total dose of 3.8 umol/kg administered bolus at 40th mins and 1st min before sustained ischemia by Western blot analysis. The data set is classed as functional, organism-based.

Calls of active or inactive are those of the source. The rule behind the calls is not given here.

With `O=[N+]([O-])OC[C@H]1O[C@@H](n2cnc3c(N4CCCCC4)ncnc32)[C@H](O)[C@@H]1O`, the Activity is 110 mmHg in data set [1]; 22.7% in data set [2]; 17.9% in data set [3]; 271 bpm in data set [4]; 279 bpm in data set [5]; 113 mmHg in [6].

`O=C(CO[N+](=O)[O-])N1CCN(c2ncnc3[nH]cnc23)CC1`: the Activity is given as 109 mmHg in data set [1]; 26.2% in [2]; 37.3% in data set [3]; 274 bpm in [4]; 278 bpm in data set [5]; 114 mmHg in data set [6].

With `O=C(CNc1ncnc2[nH]cnc12)NCCO[N+](=O)[O-]`, the Activity is on record as 104 mmHg in data set [1]; “Toxic” in data set [7]; 34.8% in data set [3]; 273 bpm in data set [4]; 282 bpm in data set [5]; 110 mmHg in [6].

`O=C(CCCCCO[N+](=O)[O-])N1CCN(c2ncnc3[nH]cnc23)CC1`: the Activity is recorded as 112 mmHg in data set [1]; 13.4% in data set [2]; 12.3% in [8]; 24.9% in [3]; 269 bpm in data set [4]; 278 bpm in data set [5]. In addition, the Activity in [6] turned out to be 117 mmHg.

Regarding `O=[N+]([O-])OCCCCCCn1cnc2c(N3CCCCC3)ncnc21`, the Activity is reported as 104 mmHg in [1]; 36.8% in data set [2]; 19.8% in [3]; 270 bpm in data set [4]; 276 bpm in [5]; 112 mmHg in [6]. The result in data set [9] and in data set [10] was Active.

As for `Nc1ncnc2c1ncn2[C@@H]1O[C@H](CO[N+](=O)[O-])[C@@H](O)[C@H]1O`, the Activity amounted to 98 mmHg in data set [1]; 40.2% in data set [2]; 275 bpm in data set [4]; 284 bpm in data set [5]; 102 mmHg in [6].

In the case of `O=C(NCCO[N+](=O)[O-])c1nc2c(N3CCCCC3)ncnc2[nH]1`, the Activity is 103 mmHg in data set [1]; “Toxic” in [7]; 34.4% in [3]; 269 bpm in [4]; 274 bpm in [5]; 112 mmHg in data set [6].

As for `O=C(CCCCC1CCSS1)N1CCN(c2ncnc3[nH]cnc23)CC1` (stereo not given), the Activity is 101 mmHg in data set [1]; 28.6% in data set [2]; 271 bpm in data set [4]; 279 bpm in data set [5]; 106 mmHg in data set [6].

As to `O=C(Cn1cnc2c(N3CCCCC3)ncnc21)NCCO[N+](=O)[O-]`, the Activity in data set [1] is 102 mmHg; in data set [7], “Toxic”; in data set [3], 28.4%; in data set [4] it was 276 bpm; in data set [5], 280 bpm; in [6], 115 mmHg.
